Active and inactive are the calls of the source. No cut-off for these calls is given here.
Columns and labels:
[1] = biological target: T1, Matrix metalloproteinase-9 (Homo sapiens, UniProt P14780); assay: Inhibition of recombinant human MMP9 at 10 uM using thiopeptide as substrate preincubated for 30 mins followed by substrate addition and measured every min for 20 mins by colorimetric assay relative to control
How it was run: (§1)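 Colorimetric kit assay: human recombinant enzyme plus inhibitor in assay buffer for 30 min at 37 °C, then chromogenic MMP substrate added; A412 recorded each minute over 20 min. Enzyme-free blanks and inhibitor-free controls included.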

[2] = biological target: T2, 72 kDa type IV collagenase (Homo sapiens, UniProt P08253); assay: Inhibition of recombinant human MMP2 using thiopeptide as substrate preincubated for 30 mins followed by substrate addition and measured every mins for 20 min by colorimetric assay
Target sequence in this assay (P08253 whole entry): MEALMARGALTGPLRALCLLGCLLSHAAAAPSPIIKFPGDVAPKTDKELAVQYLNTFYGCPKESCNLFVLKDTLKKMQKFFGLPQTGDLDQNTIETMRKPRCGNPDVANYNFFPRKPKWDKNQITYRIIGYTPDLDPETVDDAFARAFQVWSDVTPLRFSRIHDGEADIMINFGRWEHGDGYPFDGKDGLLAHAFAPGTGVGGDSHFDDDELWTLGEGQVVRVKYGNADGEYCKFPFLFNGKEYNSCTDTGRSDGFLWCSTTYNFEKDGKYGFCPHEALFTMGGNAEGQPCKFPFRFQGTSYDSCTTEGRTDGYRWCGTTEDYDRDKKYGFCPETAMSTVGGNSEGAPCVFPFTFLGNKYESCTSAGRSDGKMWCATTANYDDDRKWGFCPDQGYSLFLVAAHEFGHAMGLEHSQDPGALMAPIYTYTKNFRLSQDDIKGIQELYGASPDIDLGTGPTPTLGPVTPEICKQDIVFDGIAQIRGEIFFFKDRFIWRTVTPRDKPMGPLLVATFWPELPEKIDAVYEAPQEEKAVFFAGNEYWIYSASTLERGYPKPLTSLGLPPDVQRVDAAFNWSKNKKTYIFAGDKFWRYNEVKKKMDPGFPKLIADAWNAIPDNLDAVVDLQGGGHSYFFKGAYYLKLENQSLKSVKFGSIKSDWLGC

[3] = biological target: T1, Matrix metalloproteinase-9; assay: Inhibition of recombinant human MMP9 using thiopeptide as substrate preincubated for 30 mins followed by substrate addition and measured every min for 20 mins by colorimetric assay
[4] = biological target: T2, 72 kDa type IV collagenase; assay: Inhibition of recombinant human MMP2 at 10 uM using thiopeptide as substrate preincubated for 30 mins followed by substrate addition and measured every min for 20 mins by colorimetric assay relative to control; how it was run: as §1
Target sequence in this assay (P08253 110-660 limits assumed): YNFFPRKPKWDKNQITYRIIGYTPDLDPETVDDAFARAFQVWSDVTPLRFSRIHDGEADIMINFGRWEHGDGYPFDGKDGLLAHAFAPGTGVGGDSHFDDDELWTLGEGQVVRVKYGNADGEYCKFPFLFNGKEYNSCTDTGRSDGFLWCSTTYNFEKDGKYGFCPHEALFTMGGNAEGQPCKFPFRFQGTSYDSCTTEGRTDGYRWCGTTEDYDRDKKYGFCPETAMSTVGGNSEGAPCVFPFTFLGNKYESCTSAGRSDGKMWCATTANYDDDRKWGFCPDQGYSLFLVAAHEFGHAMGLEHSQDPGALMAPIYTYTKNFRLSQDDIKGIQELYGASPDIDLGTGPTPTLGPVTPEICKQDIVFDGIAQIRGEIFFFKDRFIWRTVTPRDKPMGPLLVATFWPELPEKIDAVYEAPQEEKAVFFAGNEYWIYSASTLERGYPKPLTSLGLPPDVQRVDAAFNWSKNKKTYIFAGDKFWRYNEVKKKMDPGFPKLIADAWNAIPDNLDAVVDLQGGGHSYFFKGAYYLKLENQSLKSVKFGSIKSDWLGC

HL-60 = assay: Antiproliferative activity against human HL60 cells assessed as reduction in cell viability incubated for 48 hrs by MTT assay; type: functional, cell-based; conditions: HL-60, 48 h
How it was run: (§2)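 Cells grown in RPMI1640 with 10% FBS at 37°C, 5% CO2; seeded at 4000-5000 cells/well for 8 h, then exposed to a range of compound concentrations for 48 h. MTT added for 4 h, formazan dissolved in DMSO, absorbance at 570 nm; IC50 calculated from inhibition ratios.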

K562 = assay: Antiproliferative activity against human K562 cells assessed as reduction in cell viability incubated for 48 hrs by MTT assay; type: functional, cell-based; conditions: K562, 48 h; how it was run: as §2
KG-1 = assay: Antiproliferative activity against human KG1 cells assessed as reduction in cell viability incubated for 48 hrs by MTT assay; type: functional, cell-based; conditions: KG-1, 48 h; how it was run: as §2
A549 [5] = assay: Antiproliferative activity against human A549 cells assessed as reduction in cell viability incubated for 48 hrs by MTT assay; type: functional, cell-based; conditions: A549, 48 h; how it was run: as §2
PC-3 = assay: Antiproliferative activity against human PC3 cells assessed as reduction in cell viability incubated for 48 hrs by MTT assay; type: functional, cell-based; conditions: PC-3, 48 h; how it was run: as §2
MCF7 = assay: Antiproliferative activity against human MCF7 cells assessed as reduction in cell viability incubated for 48 hrs by MTT assay; type: functional, cell-based; conditions: MCF7, 48 h; how it was run: as §2
HUVEC [6] = assay: Cytotoxicity against HUVEC assessed as reduction in cell viability incubated for 48 hrs by MTT assay; type: cell-based; conditions: Homo sapiens; how it was run: as §2
A549 [7] = assay: Inhibition of cell invasion in human A549 cells at 1 to 10 uM incubated for 24 hrs by crystal violet staining based matrigel migration assay; type: functional
How it was run: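 As the migration setup but membrane precoated with matrigel (1:10 diluted) for 2 h at 37°C: A549 pretreated 24 h at 1, 5, 10 µM, 30,000 cells in serum-free medium above, 10% FBS below, 24 h, then fixing, 0.1% crystal violet staining and counting. Three repeats, mean ± SEM.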

HUVEC [8] = assay: Antiangiogenic activity in HUVEC assessed as inhibition of tuber formation at 10 uM incubated for 24 hrs by matrigel-based inverted microscopy; type: functional, cell-based; conditions: Homo sapiens
How it was run: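 HUVEC treated with compound for 24 h in serum-free RPMI1640, harvested and layered onto undiluted matrigel polymerized 2 h at 37°C; after 6 h cell organization examined by inverted microscope, with mesh number counted as the angiogenesis read-out. Tested at 10 µM.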

A549 [9] = assay: Induction of apoptosis in human A549 cells assessed as viable cells at 1 uM incubated for 48 hrs by annexin V FITC and propidium iodide based flow cytometry (reference value: 94.7 %); type: functional; conditions: A549, 48 h, read-out: Activity
How it was run: (§3)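 A549 cells (1×10^5 cells/mL) treated 48 h at 0, 1, 5 or 10 µM; harvested, washed in cold PBS, resuspended in binding buffer with annexin V-FITC and PI, 15 min at room temperature in the dark, then analysed by flow cytometry.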

A549 [10] = assay: Induction of apoptosis in human A549 cells assessed as early apoptotic cells at 1 uM incubated for 48 hrs by annexin V FITC and propidium iodide based flow cytometry (reference value: 2.15 %); type: functional; how it was run: as §3
A549 [11] = assay: Induction of apoptosis in human A549 cells assessed as late apoptotic cells at 1 uM incubated for 48 hrs by annexin V FITC and propidium iodide based flow cytometry (reference value: 3.11 %); type: functional; how it was run: as §3
A549 [12] = assay: Induction of apoptosis in human A549 cells assessed as necrotic cells at 1 uM incubated for 48 hrs by annexin V FITC and propidium iodide based flow cytometry (reference value: 0.02 %); type: functional; how it was run: as §3
A549 [13] = assay: Induction of apoptosis in human A549 cells assessed as viable cells at 5 uM incubated for 48 hrs by annexin V FITC and propidium iodide based flow cytometry (reference value: 94.7 %); type: functional; conditions: A549, 48 h, read-out: Activity; how it was run: as §3
A549 [14] = assay: Induction of apoptosis in human A549 cells assessed as early apoptotic cells at 5 uM incubated for 48 hrs by annexin V FITC and propidium iodide based flow cytometry (reference value: 2.15 %); type: functional; how it was run: as §3
A549 [15] = assay: Induction of apoptosis in human A549 cells assessed as late apoptotic cells at 5 uM incubated for 48 hrs by annexin V FITC and propidium iodide based flow cytometry (reference value: 3.11 %); type: functional; how it was run: as §3
A549 [16] = assay: Induction of apoptosis in human A549 cells assessed as necrotic cells at 5 uM incubated for 48 hrs by annexin V FITC and propidium iodide based flow cytometry (reference value: 0.02 %); type: functional; how it was run: as §3
A549 [17] = assay: Induction of apoptosis in human A549 cells assessed as viable cells at 10 uM incubated for 48 hrs by annexin V FITC and propidium iodide based flow cytometry (reference value: 94.7 %); type: functional; conditions: A549, 48 h, read-out: Activity; how it was run: as §3
A549 [18] = assay: Induction of apoptosis in human A549 cells assessed as early apoptotic cells at 10 uM incubated for 48 hrs by annexin V FITC and propidium iodide based flow cytometry (reference value: 2.15 %); type: functional; how it was run: as §3
A549 [19] = assay: Induction of apoptosis in human A549 cells assessed as late apoptotic cells at 10 uM incubated for 48 hrs by annexin V FITC and propidium iodide based flow cytometry (reference value: 3.11 %); type: functional; how it was run: as §3
A549 [20] = assay: Induction of apoptosis in human A549 cells assessed as necrotic cells at 10 uM incubated for 48 hrs by annexin V FITC and propidium iodide based flow cytometry (reference value: 0.02 %); type: functional; how it was run: as §3
A549 [21] = assay: Inhibition of cell migration in human A549 cells at 1 to 10 uM incubated for 24 hrs by crystal violet staining based transwell migration assay; type: functional
How it was run: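 A549 cells pretreated 24 h with compound (1, 5, 10 µM), harvested into serum-free RPMI1640; 30,000 cells placed in upper transwell chamber, lower chamber RPMI1640 + 10% FBS as chemoattractant. Migration 24 h at 37°C, 5% CO2; cells fixed MeOH/acetic acid (3:1), upper side wiped, underside stained 0.1% crystal violet and counted. Three repeats, mean ± SEM.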

T1 sequence (P14780 whole entry): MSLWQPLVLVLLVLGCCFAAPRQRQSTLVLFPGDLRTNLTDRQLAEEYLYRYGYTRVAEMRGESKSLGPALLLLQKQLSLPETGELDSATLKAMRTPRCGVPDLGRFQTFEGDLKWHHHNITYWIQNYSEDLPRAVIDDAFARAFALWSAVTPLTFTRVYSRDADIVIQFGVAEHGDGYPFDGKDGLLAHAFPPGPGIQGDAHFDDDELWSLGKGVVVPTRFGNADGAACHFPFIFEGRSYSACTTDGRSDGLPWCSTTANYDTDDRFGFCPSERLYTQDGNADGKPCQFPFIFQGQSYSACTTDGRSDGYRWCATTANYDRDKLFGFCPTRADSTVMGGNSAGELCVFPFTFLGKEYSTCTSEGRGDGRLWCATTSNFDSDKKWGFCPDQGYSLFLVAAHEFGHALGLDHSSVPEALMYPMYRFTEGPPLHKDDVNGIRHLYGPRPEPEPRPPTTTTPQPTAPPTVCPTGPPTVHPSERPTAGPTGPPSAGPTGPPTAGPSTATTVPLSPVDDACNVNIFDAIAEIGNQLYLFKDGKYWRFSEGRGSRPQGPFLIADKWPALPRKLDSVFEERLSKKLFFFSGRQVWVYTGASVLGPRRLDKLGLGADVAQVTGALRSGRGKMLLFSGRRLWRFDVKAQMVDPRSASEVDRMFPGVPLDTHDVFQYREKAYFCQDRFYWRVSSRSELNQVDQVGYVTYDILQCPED

| Structure (SMILES) | inhibition [1] | IC50 [2] | IC50 [3] | inhibition [4] | IC50 (HL-60) | IC50 (K562) | IC50 (KG-1) | IC50 (A549 [5]) | IC50 (PC-3) | IC50 (MCF7) | IC50 (HUVEC [6]) | other results |
| --- | --- | --- | --- | --- | --- | --- | --- | --- | --- | --- | --- | --- |
| O=C(CCNCc1ccc(O)c2ncccc12)Nc1ccccc1 | 9.8% | > 10 µM | > 10 µM | – | – | – | – | – | – | – | – | – |
| O=C(CCN1C(=O)c2ccccc2S1(=O)=O)Nc1ccc(O)c2ncccc12 | – | > 10 µM | > 10 µM | – | – | – | – | – | – | – | – | – |
| Cc1[nH]c2ccccc2c1CCNC(=O)CCCCNCc1cc(Cl)c2cccnc2c1O | 100% | 7.6 µM | 3.1 µM | 67.8% | – | – | – | – | – | – | – | – |
| Cc1[nH]c2ccccc2c1CCNC(=O)CCCCCNCc1cc(Cl)c2cccnc2c1O | 77.1% | 3.6 µM | 1.7 µM | 100% | 2.6 µM | 4.2 µM | 4.7 µM | > 25 µM | > 25 µM | 12 µM | > 50 µM | – |
| O=C(CCCCCCNCc1ccc(O)c2ncccc12)Nc1ccccc1 | 28.8% | > 10 µM | > 10 µM | 53.8% | – | – | – | – | – | – | – | – |
| O=C(CCCN1C(=O)c2ccccc2S1(=O)=O)Nc1ccc(O)c2ncccc12 | – | > 10 µM | > 10 µM | 50.1% | – | – | – | – | – | – | – | – |
| O=C(CCCCNCc1cc(Cl)c2cccnc2c1O)Nc1ccccc1 | 99.9% | 3 µM | 3.6 µM | 100% | 1.9 µM | 2.9 µM | 1.6 µM | 13 µM | 8.4 µM | 7.4 µM | > 50 µM | – |
| Cc1[nH]c2ccccc2c1CCNC(=O)CCNCc1ccc(O)c2ncccc12 | 11.3% | > 10 µM | > 10 µM | 49.8% | – | – | – | – | – | – | – | – |
| COc1ccc(S(=O)(=O)N(CC(=O)NO)CC(C)C)cc1 | – | 0.0091 µM | 0.0088 µM | – | 29 µM | 143 µM | 52 µM | 96 µM | 52 µM | 187 µM | > 250 µM | inhibition (A549 [7]): Active |
| Cc1nc2ccccc2n1CCCCC(=O)Nc1ccc(O)c2ncccc12 | – | > 10 µM | > 10 µM | – | – | – | – | – | – | – | – | – |
| CN(CCC(=O)Nc1ccc(O)c2ncccc12)c1ccccc1 | – | > 10 µM | > 10 µM | – | – | – | – | – | – | – | – | – |
| Cc1nc2ccccc2n1CCCC(=O)Nc1ccc(O)c2ncccc12 | – | > 10 µM | > 10 µM | 46.9% | – | – | – | – | – | – | – | – |
| O=C(CCCCCNCc1ccc(O)c2ncccc12)Nc1ccccc1 | 55% | 8.8 µM | 6 µM | 56% | – | – | – | – | – | – | – | – |
| O=S(=O)(Nc1ccc(O)c2ncccc12)c1ccc(F)cc1 | – | 8.8 µM | 11 µM | – | 4.6 µM | 3.6 µM | 4.6 µM | 51 µM | 18 µM | 42 µM | > 50 µM | inhibition (HUVEC [8]): Active; viability at 1 µM (A549 [9]): 79.5%; Activity (A549 [10]): 14.4%; Activity (A549 [11]): 6.11%; Activity (A549 [12]): 0.032%; viability at 5 µM (A549 [13]): 74.6%; Activity (A549 [14]): 19.8%; Activity (A549 [15]): 5.49%; Activity (A549 [16]): 0.017%; viability at 10 µM (A549 [17]): 73.1%; Activity (A549 [18]): 20.2%; Activity (A549 [19]): 6.57%; Activity (A549 [20]): 0.11%; inhibition (A549 [21]): Active |
| O=C(CCCNCc1cc(Cl)c2cccnc2c1O)Nc1ccccc1 | 100% | 3.8 µM | 3.2 µM | 100% | 1.9 µM | 1.9 µM | 1.6 µM | 17 µM | 7.7 µM | 9 µM | > 50 µM | – |

— ChEMBL document CHEMBL4406825, “Design, synthesis and preliminary bioactivity evaluations of 8-hydroxyquinoline derivatives as matrix metalloproteinase (MMP) inhibitors” (Eur J Med Chem, 2019)
